Data published in publication PMC3581696 (The Journal of General Physiology, 2013).

What was measured:
mEAG1 Δ821–989 channels = biological target: T1, mEAG1 Δ821–989 channels (Mus musculus, UniProt Q60603); test: Inside-out patch-clamp of post-CNBHD deletion mutant channels; type: cell-based; settings: with 30 µM fisetin
T1 sequence (Q60603 1-820): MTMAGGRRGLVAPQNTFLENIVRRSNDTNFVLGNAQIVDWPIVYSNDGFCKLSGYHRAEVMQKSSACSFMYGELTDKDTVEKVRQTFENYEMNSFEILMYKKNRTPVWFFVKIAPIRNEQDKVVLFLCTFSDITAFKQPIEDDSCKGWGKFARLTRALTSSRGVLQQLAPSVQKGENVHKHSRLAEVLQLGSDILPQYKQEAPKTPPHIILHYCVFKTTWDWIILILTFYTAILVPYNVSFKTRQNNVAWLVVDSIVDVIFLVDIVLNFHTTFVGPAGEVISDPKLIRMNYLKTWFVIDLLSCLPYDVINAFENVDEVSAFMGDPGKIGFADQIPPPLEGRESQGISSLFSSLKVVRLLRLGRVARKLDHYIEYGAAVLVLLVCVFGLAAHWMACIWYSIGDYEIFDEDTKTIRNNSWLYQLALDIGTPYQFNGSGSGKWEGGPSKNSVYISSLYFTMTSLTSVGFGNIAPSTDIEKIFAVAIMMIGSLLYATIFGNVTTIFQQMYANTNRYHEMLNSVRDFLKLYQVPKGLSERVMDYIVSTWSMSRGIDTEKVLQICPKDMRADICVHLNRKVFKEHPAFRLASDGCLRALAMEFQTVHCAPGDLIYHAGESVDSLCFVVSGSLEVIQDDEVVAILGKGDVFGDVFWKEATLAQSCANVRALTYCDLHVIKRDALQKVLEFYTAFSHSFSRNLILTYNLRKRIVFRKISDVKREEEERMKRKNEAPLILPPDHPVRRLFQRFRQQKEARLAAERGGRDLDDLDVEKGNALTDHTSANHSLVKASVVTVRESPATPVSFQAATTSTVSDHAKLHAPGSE
How it was run: (§1)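 mEAG1 mutant cRNA was injected into defolliculated Xenopus oocytes, and the vitelline membrane was removed. Inside-out patches were bathed in symmetric 130 mM KCl, 10 mM HEPES, 0.2 mM EDTA, pH 7.2, holding at −100 mV. Steps of 0.1 s from −140 to +50 mV (10-mV increments) were followed by −120 mV tails, without or with 30 µM flavonoid. Peak tails were normalized and Boltzmann-fitted. Deactivation time constant came from single-exponential fits of the −120 mV tail after +50 mV; two-tailed t test.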

mEAG1 Y699A channels = biological target: T2, mEAG1 Y699A channels (Mus musculus, UniProt Q60603, Y699A); test: Inside-out patch-clamp of intrinsic ligand mutant channels; type: cell-based
T2 sequence (Q60603 1-989 Y699A): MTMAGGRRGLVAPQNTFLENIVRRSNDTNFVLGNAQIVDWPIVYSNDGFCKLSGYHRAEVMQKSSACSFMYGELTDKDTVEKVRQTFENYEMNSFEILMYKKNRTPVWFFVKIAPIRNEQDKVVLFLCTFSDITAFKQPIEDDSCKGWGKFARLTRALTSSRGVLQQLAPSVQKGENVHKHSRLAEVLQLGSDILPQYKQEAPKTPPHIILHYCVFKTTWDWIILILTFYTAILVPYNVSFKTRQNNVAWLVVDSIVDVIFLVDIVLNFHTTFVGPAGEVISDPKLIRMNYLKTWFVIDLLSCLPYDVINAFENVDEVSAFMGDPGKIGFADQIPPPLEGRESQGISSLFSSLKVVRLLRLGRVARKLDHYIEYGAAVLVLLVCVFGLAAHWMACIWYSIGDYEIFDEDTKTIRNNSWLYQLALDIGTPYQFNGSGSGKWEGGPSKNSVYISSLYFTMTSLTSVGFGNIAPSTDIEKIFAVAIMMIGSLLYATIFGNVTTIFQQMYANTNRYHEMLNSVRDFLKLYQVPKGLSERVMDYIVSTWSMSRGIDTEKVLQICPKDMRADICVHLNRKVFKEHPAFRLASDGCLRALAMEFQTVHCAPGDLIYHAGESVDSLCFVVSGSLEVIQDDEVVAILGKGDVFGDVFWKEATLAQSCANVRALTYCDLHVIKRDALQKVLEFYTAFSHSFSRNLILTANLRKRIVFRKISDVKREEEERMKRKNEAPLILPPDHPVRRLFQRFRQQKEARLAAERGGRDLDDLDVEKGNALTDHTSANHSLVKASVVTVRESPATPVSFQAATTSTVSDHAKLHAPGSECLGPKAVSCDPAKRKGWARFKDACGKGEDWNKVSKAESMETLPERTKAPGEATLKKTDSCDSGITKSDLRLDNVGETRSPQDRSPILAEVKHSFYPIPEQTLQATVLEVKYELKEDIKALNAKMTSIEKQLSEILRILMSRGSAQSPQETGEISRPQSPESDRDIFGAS
How it was run: as §1

rate (time constant) of deactivation (mEAG1 Δ821–989 channels; at −120 mV, 3.4 ± 0.7 ms without, n = 4): 6.7 ± 2.2 ms
time constant of deactivation (tail currents of Fig. 5 F) (mEAG1 Δ821–989 channels; tail at −120 mV after step to +50 mV, 5.2 ms without): 13.4 ms
V1/2 (Boltzmann fit of the averaged conductance–voltage relationship) (mEAG1 Δ821–989 channels; −31.9 mV without, Fig. 5 E): −50.6 mV
V1/2 of the conductance–voltage relationship (mEAG1 Δ821–989 channels; −36.4 ± 2.5 mV without, n = 4): −51.1 ± 6.0 mV
potentiation of mEAG1 Y699A channels (mEAG1 Y699A channels; 30 µM fisetin): did not potentiate
time constant of deactivation (mEAG1 Y699A channels; with 30 µM fisetin, at −120 mV, 5.0 ± 0.4 ms without, n = 10, P = 0.06): 6.4 ± 0.6 ms
V1/2 of the conductance–voltage relationship (mEAG1 Y699A channels; with 30 µM fisetin, −54.9 ± 3.5 mV without, n = 10, P = 0.65): −57.2 ± 3.6 mV
Structure (SMILES): O=c1c(O)c(-c2ccc(O)c(O)c2)oc2cc(O)ccc12 [Fisetin, 2-(3,4-dihydroxyphenyl)-3,7-dihydroxychromen-4-one]
